# Experimental data published in ChEMBL document CHEMBL3352149, “Promiscuity and selectivity in covalent enzyme inhibition: a systematic study of electrophilic fragments” (J Med Chem, 2014).
# Columns and labels:
# Escherichia coli [1] = assay: Inhibition of wild-type Escherichia coli MurC compound preincubated for 10 mins before substrate addition at 25 uM measured after 15 mins by LC-MS method
# Summary of the method: (§1)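 E. coli wild-type enzyme (4 nM) was preincubated with 25 μM compound for 10 min at 37 °C. Enzymatically generated nucleotide-sugar substrate (~200 μM) plus ATP (~200 μM), or NADPH 200 μM for MurB, was added for 10 min. Reactions were started with amino-acid cosubstrate (MurC–F) or EP-UNAG (MurB), run 15 min at 37 °C, and quenched with formic acid. Product was measured by negative-ESI LC-MS EIC peak area. MgCl2: MurC 10, MurD/E 2, MurF 5 mM; MurB had 5 mM KCl. All in 50 mM NH4HCO3, 0.07% BSA, 1% DMSO; triplicate.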
# Escherichia coli [2] = assay: Inhibition of wild-type Escherichia coli MurA compound preincubated for 10 mins before substrate addition at 25 uM measured after 15 mins by LC-MS method
# Escherichia coli [3] = assay: Inhibition of Escherichia coli MetAP at 25 uM after 20 mins by HPLC analysis
# Summary of the method: (§2)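 Endpoint assay. Enzyme (50 nM) was preincubated with 25 μM compound for 20 min at 37 °C in 50 mM Tris pH 7.5, 100 mM NaCl, 100 μM CoCl2, 0.075% BSA. MGMM substrate (400 μM) was then added for 15 min (human MetAP-1) or 20 min (E. coli MetAP). Reactions were stopped with TFA. GMM product was quantified by RP-HPLC, UV 214 nm. Triplicate.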
# Escherichia coli [4] = assay: Inhibition of wild-type Escherichia coli MurF compound preincubated for 10 mins before substrate addition at 25 uM measured after 15 mins by LC-MS method; summary of the method: as §1
# [5] = biological target: Genome polyprotein (West Nile virus) (UniProt P06935); assay: Inhibition of West Nile virus NS2B-NS3 protease at 50 uM
# Prothrombin (Bos taurus) = Prothrombin (Bos taurus) (UniProt P00735); assay: Inhibition of Bovine thrombin using Boc-Val-Pro-Arg-AMC as substrate compound preincubated at 25 uM for 15 mins by fluorescence assay
# Summary of the method: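 Bovine thrombin (final 10 nM) was preincubated 15 min with 25 μM compound in 50 mM Tris-HCl pH 7.5, 150 mM NaCl, 0.05% Tween 20. The reaction was started with Boc-Val-Pro-Arg-AMC (50 μM final). Fluorescence (ex 355/em 460 nm) was monitored continuously for 10 min; activity taken as slope (RFU/s). Triplicate.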
# [6] = GSH reactivity of the compound assessed as adducts formation meaured over 3 hrs by RP-HPLC analysis
# Summary of the method: (§3)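 Fresh aqueous glutathione (10 mM solution) was added to 50 mM Tris-maleate buffer, pH 7.5. The reaction was started with compound from 10 mM DMSO stock (final 250 μM). Mixtures were followed by reversed-phase HPLC on an ODS column with a gradient to 100% B; rate constants are given in l·mol⁻¹·s⁻¹.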
# Escherichia coli [7] = assay: Inhibition of wild-type Escherichia coli MurE compound preincubated for 10 mins before substrate addition at 25 uM measured after 15 mins by LC-MS method; summary of the method: as §1
# Escherichia coli [8] = assay: Inhibition of wild-type Escherichia coli MurD compound preincubated for 10 mins before substrate addition at 25 uM measured after 15 mins by LC-MS method; summary of the method: as §1
# [9] = biological target: Genome polyprotein (dengue virus type 2) (UniProt P12823); assay: Inhibition of Dengue virus serotype 2 NS2B-NS3 protease at 50 uM
# [10] = biological target: Methionine aminopeptidase 1 (Homo sapiens) (UniProt P53582); assay: Inhibition of human MetAP at 25 uM after 20 mins by HPLC analysis; summary of the method: as §2
# Escherichia coli [11] = assay: Inhibition of wild-type Escherichia coli MurB compound preincubated for 10 mins before substrate addition at 25 uM measured after 15 mins by LC-MS method; summary of the method: as §1
# [12] = GSH reactivity of the compound assessed as adducts formation by RP-HPLC analysis; summary of the method: as §3
# [13] = GSH reactivity of the compound assessed as half life by RP-HPLC analysis
# Genome polyprotein (West Nile virus), sequence (P06935 whole entry): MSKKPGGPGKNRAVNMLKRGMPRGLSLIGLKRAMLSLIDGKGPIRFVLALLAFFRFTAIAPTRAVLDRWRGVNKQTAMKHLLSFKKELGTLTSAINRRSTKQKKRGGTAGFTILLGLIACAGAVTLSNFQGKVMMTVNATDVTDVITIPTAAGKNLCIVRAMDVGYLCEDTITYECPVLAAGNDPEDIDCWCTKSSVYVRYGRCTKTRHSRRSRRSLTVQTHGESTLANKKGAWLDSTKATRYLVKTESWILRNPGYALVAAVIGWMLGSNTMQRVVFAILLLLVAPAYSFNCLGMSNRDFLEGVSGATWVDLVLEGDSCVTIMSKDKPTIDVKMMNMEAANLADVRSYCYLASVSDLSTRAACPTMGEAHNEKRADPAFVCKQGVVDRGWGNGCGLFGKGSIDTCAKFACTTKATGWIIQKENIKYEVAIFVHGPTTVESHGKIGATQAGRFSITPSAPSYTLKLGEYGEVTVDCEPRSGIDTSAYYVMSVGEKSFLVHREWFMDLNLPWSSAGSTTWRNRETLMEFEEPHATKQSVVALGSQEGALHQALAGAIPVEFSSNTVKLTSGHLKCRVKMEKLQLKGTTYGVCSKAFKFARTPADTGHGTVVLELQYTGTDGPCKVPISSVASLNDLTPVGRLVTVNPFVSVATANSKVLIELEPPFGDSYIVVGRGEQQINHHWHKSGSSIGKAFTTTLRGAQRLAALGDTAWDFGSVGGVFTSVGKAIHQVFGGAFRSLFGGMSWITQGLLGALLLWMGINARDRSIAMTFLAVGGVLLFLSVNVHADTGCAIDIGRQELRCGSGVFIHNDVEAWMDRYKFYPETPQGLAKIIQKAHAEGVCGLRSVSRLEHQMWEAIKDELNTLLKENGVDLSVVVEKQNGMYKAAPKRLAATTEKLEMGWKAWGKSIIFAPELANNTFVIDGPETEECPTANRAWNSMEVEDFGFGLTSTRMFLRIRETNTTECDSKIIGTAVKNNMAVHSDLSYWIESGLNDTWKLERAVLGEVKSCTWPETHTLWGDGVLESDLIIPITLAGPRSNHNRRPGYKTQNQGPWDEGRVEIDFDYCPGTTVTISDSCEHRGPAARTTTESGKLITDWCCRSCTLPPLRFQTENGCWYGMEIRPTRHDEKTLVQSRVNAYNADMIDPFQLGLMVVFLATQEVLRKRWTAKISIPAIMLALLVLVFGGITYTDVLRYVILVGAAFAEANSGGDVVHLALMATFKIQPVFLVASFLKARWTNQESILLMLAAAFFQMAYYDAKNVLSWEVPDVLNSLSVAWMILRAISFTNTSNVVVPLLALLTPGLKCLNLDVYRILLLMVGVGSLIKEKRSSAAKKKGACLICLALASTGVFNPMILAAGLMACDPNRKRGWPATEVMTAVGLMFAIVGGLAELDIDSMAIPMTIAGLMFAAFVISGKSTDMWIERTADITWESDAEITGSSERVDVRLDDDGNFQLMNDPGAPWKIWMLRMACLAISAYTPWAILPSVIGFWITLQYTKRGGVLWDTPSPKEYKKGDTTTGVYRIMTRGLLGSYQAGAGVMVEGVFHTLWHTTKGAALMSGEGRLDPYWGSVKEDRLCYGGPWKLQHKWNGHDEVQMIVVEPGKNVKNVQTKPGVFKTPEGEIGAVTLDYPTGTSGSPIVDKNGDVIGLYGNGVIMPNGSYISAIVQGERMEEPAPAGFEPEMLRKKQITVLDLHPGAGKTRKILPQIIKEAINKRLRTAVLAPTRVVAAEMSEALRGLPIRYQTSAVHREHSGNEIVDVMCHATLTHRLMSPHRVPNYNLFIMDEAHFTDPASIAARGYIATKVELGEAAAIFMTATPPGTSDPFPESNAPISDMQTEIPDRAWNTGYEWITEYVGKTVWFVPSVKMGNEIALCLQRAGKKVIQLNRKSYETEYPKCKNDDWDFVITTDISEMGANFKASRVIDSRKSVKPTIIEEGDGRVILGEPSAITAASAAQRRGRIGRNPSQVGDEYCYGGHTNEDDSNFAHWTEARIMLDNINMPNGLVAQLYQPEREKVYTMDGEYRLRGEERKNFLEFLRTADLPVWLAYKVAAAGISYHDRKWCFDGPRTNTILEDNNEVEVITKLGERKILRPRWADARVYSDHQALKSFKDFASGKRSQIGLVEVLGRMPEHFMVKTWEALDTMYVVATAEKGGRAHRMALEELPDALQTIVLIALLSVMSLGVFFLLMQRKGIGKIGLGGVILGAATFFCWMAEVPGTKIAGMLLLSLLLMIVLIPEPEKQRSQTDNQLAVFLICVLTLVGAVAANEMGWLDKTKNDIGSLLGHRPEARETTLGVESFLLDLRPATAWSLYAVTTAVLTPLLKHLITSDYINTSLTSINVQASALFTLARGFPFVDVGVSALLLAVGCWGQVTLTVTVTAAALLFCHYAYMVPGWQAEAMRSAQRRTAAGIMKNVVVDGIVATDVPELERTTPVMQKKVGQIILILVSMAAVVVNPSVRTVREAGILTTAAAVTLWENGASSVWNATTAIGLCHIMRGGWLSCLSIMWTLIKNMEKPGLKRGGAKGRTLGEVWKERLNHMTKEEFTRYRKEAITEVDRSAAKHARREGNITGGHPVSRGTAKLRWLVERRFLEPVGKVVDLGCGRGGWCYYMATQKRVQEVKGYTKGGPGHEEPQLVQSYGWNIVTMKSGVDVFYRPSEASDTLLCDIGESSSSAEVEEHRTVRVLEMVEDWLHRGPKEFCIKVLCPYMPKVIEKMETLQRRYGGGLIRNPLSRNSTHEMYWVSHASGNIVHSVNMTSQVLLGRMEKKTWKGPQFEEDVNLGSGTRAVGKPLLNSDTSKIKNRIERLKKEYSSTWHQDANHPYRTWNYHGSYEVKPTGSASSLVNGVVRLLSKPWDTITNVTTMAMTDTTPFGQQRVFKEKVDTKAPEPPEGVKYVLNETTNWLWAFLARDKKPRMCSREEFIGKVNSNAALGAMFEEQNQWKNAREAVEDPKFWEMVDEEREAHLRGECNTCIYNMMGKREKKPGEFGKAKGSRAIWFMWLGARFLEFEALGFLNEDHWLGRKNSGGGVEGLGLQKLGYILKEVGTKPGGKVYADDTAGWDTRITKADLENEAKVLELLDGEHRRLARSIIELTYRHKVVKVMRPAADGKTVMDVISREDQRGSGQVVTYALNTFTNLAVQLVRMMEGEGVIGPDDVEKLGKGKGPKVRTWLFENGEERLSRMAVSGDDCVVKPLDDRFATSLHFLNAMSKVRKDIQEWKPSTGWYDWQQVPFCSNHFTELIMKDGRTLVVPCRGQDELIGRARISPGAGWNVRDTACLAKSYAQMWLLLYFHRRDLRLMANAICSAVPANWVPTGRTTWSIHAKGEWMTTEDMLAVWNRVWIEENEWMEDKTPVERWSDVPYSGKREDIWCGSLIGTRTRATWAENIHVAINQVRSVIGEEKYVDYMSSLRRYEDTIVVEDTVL
Compound,inhibition (Escherichia coli [1]) [%],inhibition (Escherichia coli [2]) [%],inhibition (Escherichia coli [3]) [%],inhibition (Escherichia coli [4]) [%],inhibition [5] [%],inhibition (Prothrombin (Bos taurus)) [%],Activity [6] [%],inhibition (Escherichia coli [7]) [%],inhibition (Escherichia coli [8]) [%],inhibition [9] [%],inhibition [10] [%],inhibition (Escherichia coli [11]) [%],Activity [12] [L/mol/s],T1/2 [13] [h]
C=CC(=O)NC1CCCC1,< 15,< 15,< 15,< 15,< 15,< 15,< 5,< 15,< 15,< 15,17,< 15,< 0.1,–
Cc1ccc(NC(=O)C2CC(Br)=NO2)cc1 (configuration not stated),< 15,< 15,19,< 15,22,< 15,–,< 15,< 15,< 15,< 15,< 15,< 0.1,> 200
O=C(NCc1ccccc1)C1CC(Br)=NO1 (configuration not stated),< 15,< 15,< 15,15,< 15,< 15,–,< 15,16,< 15,< 15,18,< 0.1,> 200
C=CC(=O)Nc1ccc(C)cc1,< 15,< 15,< 15,< 15,< 15,< 15,< 5,< 15,< 15,< 15,< 15,< 15,< 0.1,–
C=CC(=O)Nc1ccc(OC)cc1,< 15,< 15,< 15,< 15,< 15,< 15,< 5,< 15,< 15,< 15,< 15,< 15,< 0.1,–
COc1ccc(NC(=O)C2CC(Br)=NO2)cc1 (configuration not stated),< 15,< 15,< 15,< 15,21,< 15,–,18,< 15,< 15,< 15,< 15,< 0.1,> 200
C=CC(=O)NCc1ccccc1,< 15,< 15,< 15,< 15,< 15,< 15,< 5,< 15,< 15,< 15,< 15,< 15,< 0.1,–
C=CC(=O)Nc1ccc(F)cc1,< 15,< 15,< 15,< 15,< 15,< 15,< 5,< 15,< 15,< 15,< 15,< 15,< 0.1,–
O=C(NCCc1ccccc1)C1CC(Br)=NO1 (configuration not stated),< 15,< 15,< 15,< 15,< 15,< 15,–,23,18,< 15,< 15,16,< 0.1,> 200
